Source: ChEMBL document CHEMBL1795311, “Synthesis, antiproliferative activity, and mechanism of action of a series of 2-{[(2E)-3-phenylprop-2-enoyl]amino}benzamides” (Eur J Med Chem, 2011)

Experiments:
[1] = system: IGROV-1; test: Growth inhibition of human IGROV1 cells after 48 hrs by SRB assay; assay type: functional; details: IGROV-1, 48 h
Summary of the method: (§1)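 NCI DTP panel cells grown in RPMI 1640 with 5% FBS and 2 mM L-glutamine, preincubated 24 h, then given five concentrations (10-fold or ½-log dilutions from DMSO stock) for 48 h at 37 °C. Cells fixed with TCA, stained with SRB, absorbance read at 515 nm, with time-zero plates as reference.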

[2] = system: HCC 2998; test: Growth inhibition of human HCC2998 cells after 48 hrs by SRB assay; assay type: functional; details: HCC 2998, 48 h; summary of the method: as §1
[3] = system: 786-0; test: Growth inhibition of human 786-0 cells after 48 hrs by SRB assay; assay type: functional; details: 786-0, 48 h; summary of the method: as §1
[4] = system: SNB-19; test: Growth inhibition of human SNB19 cells after 48 hrs by SRB assay; assay type: functional; details: SNB-19, 48 h
Summary of the method: (§2)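 Run by the NCI Developmental Therapeutics Program: cells in RPMI 1640 with 5% FBS and 2 mM L-glutamine, plated at 5000–40,000 cells/well and grown 24 h before dosing. Drug (DMSO stock) given at five concentrations for 48 h at 37 °C, 5% CO2. Adherent cells fixed with cold TCA, stained with 0.4% SRB and read at 515 nm. GI50, TGI and LC50 taken from the time-zero, control and treated absorbances.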

[5] = system: HCT-15; test: Growth inhibition of human HCT15 cells after 48 hrs by SRB assay; assay type: functional; details: HCT-15, 48 h; summary of the method: as §1
[6] = system: A549; test: Growth inhibition of human A549 cells after 48 hrs by SRB assay; assay type: functional; details: A549, 48 h; summary of the method: as §1
[7] = system: UACC-62; test: Growth inhibition of human UACC62 cells after 48 hrs by SRB assay; assay type: functional; details: UACC-62, 48 h; summary of the method: as §2
[8] = system: RXF 393; test: Growth inhibition of human RXF393 cells after 48 hrs by SRB assay; assay type: functional; details: RXF 393, 48 h; summary of the method: as §1
[9] = system: SW-620; test: Growth inhibition of human SW620 cells after 48 hrs by SRB assay; assay type: functional; details: SW-620, 48 h; summary of the method: as §2
[10] = system: SK-OV-3; test: Growth inhibition of human SKOV3 cells after 48 hrs by SRB assay; assay type: functional; details: SK-OV-3, 48 h; summary of the method: as §2
[11] = system: K562; test: Antiproliferative activity against human K562 cells at 10 uM after 48 hrs by trypan blue assay; assay type: functional; details: K562, 48 h, read-out: GI
[12] = system: UACC-257; test: Growth inhibition of human UACC257 cells after 48 hrs by SRB assay; assay type: functional; details: UACC-257, 48 h; summary of the method: as §2
[13] = Growth inhibition of human Hs 578T cells after 48 hrs by SRB assay; assay type: functional; summary of the method: as §1
[14] = system: SK-MEL-5; test: Growth inhibition of human SK-MEL-5 cells after 48 hrs by SRB assay; assay type: functional; details: SK-MEL-5, 48 h; summary of the method: as §2
[15] = system: SF-295; test: Growth inhibition of human SF295 cells after 48 hrs by SRB assay; assay type: functional; details: SF-295, 48 h; summary of the method: as §1
[16] = system: CAKI-1; test: Growth inhibition of human Caki1 cells after 48 hrs by SRB assay; assay type: functional; details: CAKI-1, 48 h; summary of the method: as §1
[17] = system: K562; test: Growth inhibition of human K562 cells after 48 hrs by trypan blue assay; assay type: functional, cell-based; details: K562, 48 h
[18] = system: SF-539; test: Growth inhibition of human SF539 cells after 48 hrs by SRB assay; assay type: functional; details: SF-539, 48 h; summary of the method: as §1
[19] = system: SNB-75; test: Growth inhibition of human SNB75 cells after 48 hrs by SRB assay; assay type: functional; details: SNB-75, 48 h; summary of the method: as §2
[20] = system: HL-60; test: Growth inhibition of human HL60 cells after 48 hrs by SRB assay; assay type: functional; details: HL-60, 48 h; summary of the method: as §1
[21] = system: HCT-116; test: Growth inhibition of human HCT116 cells after 48 hrs by SRB assay; assay type: functional; details: HCT-116, 48 h; summary of the method: as §1
[22] = system: MOLT-4; test: Growth inhibition of human MOLT4 cells after 48 hrs by SRB assay; assay type: functional; details: MOLT-4, 48 h; summary of the method: as §1
[23] = system: UO-31; test: Growth inhibition of human UO31 cells after 48 hrs by SRB assay; assay type: functional; details: UO-31, 48 h; summary of the method: as §2
[24] = system: PC-3; test: Growth inhibition of human PC3 cells after 48 hrs by SRB assay; assay type: functional; details: PC-3, 48 h; summary of the method: as §1
[25] = system: DU-145; test: Growth inhibition of human DU145 cells after 48 hrs by SRB assay; assay type: functional; details: DU-145, 48 h; summary of the method: as §1
[26] = system: A498; test: Growth inhibition of human A498 cells after 48 hrs by SRB assay; assay type: functional; details: A498, 48 h; summary of the method: as §1
[27] = system: OVCAR-5; test: Growth inhibition of human OVCAR5 cells after 48 hrs by SRB assay; assay type: functional; details: OVCAR-5, 48 h; summary of the method: as §1
[28] = system: COLO 205; test: Growth inhibition of human COLO205 cells after 48 hrs by SRB assay; assay type: functional; details: COLO 205, 48 h; summary of the method: as §1
[29] = system: NCI-H522; test: Growth inhibition of human NCI-H522 cells after 48 hrs by SRB assay; assay type: functional; details: NCI-H522, 48 h; summary of the method: as §1
[30] = system: NCI-H226; test: Growth inhibition of human NCI-H226 cells after 48 hrs by SRB assay; assay type: functional; details: NCI-H226, 48 h; summary of the method: as §1
[31] = system: K562; test: Growth inhibition of human K562 cells after 48 hrs by SRB assay; assay type: functional; details: K562, 48 h; summary of the method: as §1
[32] = system: NCI-H23; test: Growth inhibition of human NCI-H23 cells after 48 hrs by SRB assay; assay type: functional; details: NCI-H23, 48 h; summary of the method: as §1
[33] = system: NCI-H460; test: Growth inhibition of human NCI-H460 cells after 48 hrs by SRB assay; assay type: functional; details: NCI-H460, 48 h; summary of the method: as §1
[34] = system: MCF7; test: Growth inhibition of human MCF7 cells after 48 hrs by SRB assay; assay type: functional; details: MCF7, 48 h; summary of the method: as §1
[35] = system: NCI/ADR-RES; test: Growth inhibition of human NCI/ADR-RES cells after 48 hrs by SRB assay; assay type: functional; summary of the method: as §1
[36] = system: OVCAR-3; test: Growth inhibition of human OVCAR3 cells after 48 hrs by SRB assay; assay type: functional; details: OVCAR-3, 48 h; summary of the method: as §1
[37] = system: MDA-MB-468; test: Growth inhibition of human MDA-MB-468 cells after 48 hrs by SRB assay; assay type: functional; details: MDA-MB-468, 48 h; summary of the method: as §1
[38] = system: LOX IMVI; test: Growth inhibition of human LOXIMVI cells after 48 hrs by SRB assay; assay type: functional; summary of the method: as §1
[39] = system: SF-268; test: Growth inhibition of human SF268 cells after 48 hrs by SRB assay; assay type: functional; details: SF-268, 48 h; summary of the method: as §1
[40] = system: OVCAR-4; test: Growth inhibition of human OVCAR4 cells after 48 hrs by SRB assay; assay type: functional; details: OVCAR-4, 48 h; summary of the method: as §1
[41] = system: TK-10; test: Growth inhibition of human TK10 cells after 48 hrs by SRB assay; assay type: functional; details: TK-10, 48 h; summary of the method: as §2
[42] = system: RPMI-8226; test: Growth inhibition of human RPMI8226 cells after 48 hrs by SRB assay; assay type: functional; details: RPMI-8226, 48 h; summary of the method: as §1
[43] = system: M14; test: Growth inhibition of human M14 cells after 48 hrs by SRB assay; assay type: functional; details: M14, 48 h; summary of the method: as §1
[44] = system: T47D; test: Growth inhibition of human T47D cells after 48 hrs by SRB assay; assay type: functional; summary of the method: as §2
[45] = system: EKVX; test: Growth inhibition of human EKVX cells after 48 hrs by SRB assay; assay type: functional; summary of the method: as §1
[46] = system: U-251; test: Growth inhibition of human U251 cells after 48 hrs by SRB assay; assay type: functional; details: U-251, 48 h; summary of the method: as §2
[47] = system: HT-29; test: Growth inhibition of human HT-29 cells after 48 hrs by SRB assay; assay type: functional; details: HT-29, 48 h; summary of the method: as §1
[48] = system: CCRF-CEM; test: Growth inhibition of human CCRF-CEM cells after 48 hrs by SRB assay; assay type: functional; summary of the method: as §1
[49] = system: KM12; test: Growth inhibition of human KM12 cells after 48 hrs by SRB assay; assay type: functional; details: KM12, 48 h; summary of the method: as §1
[50] = system: SN12C; test: Growth inhibition of human SN12C cells after 48 hrs by SRB assay; assay type: functional; summary of the method: as §2
[51] = system: MDA-MB-435; test: Growth inhibition of human MDA-MB-435 cells after 48 hrs by SRB assay; assay type: functional; details: MDA-MB-435, 48 h; summary of the method: as §1
[52] = system: BT-549; test: Growth inhibition of human BT549 cells after 48 hrs by SRB assay; assay type: functional; details: BT-549, 48 h; summary of the method: as §1
[53] = system: ACHN; test: Growth inhibition of human ACHN cells after 48 hrs by SRB assay; assay type: functional; summary of the method: as §1
[54] = system: HOP-92; test: Growth inhibition of human HOP92 cells after 48 hrs by SRB assay; assay type: functional; details: HOP-92, 48 h; summary of the method: as §1
[55] = system: SK-MEL-2; test: Growth inhibition of human SK-MEL-2 cells after 48 hrs by SRB assay; assay type: functional; details: SK-MEL-2, 48 h; summary of the method: as §2
[56] = system: HOP-62; test: Growth inhibition of human HOP62 cells after 48 hrs by SRB assay; assay type: functional; details: HOP-62, 48 h; summary of the method: as §1
[57] = system: MDA-MB-231; test: Growth inhibition of human MDA-MB-231 cells after 48 hrs by SRB assay; assay type: functional; details: MDA-MB-231, 48 h; summary of the method: as §1

In the case of `NC(=O)c1cc(I)ccc1NC(=O)/C=C/c1ccccc1Cl`, the GI50 [1] is reported as 0.352 µM, the GI50 [2] is reported as 0.984 µM and the GI50 [3] is reported as 0.937 µM. The GI50 [4] was 1.41 µM, the GI50 [5] was 0.987 µM and the GI50 [6] was 1.87 µM. The GI50 [7] was 0.388 µM, the GI50 [8] was 0.425 µM and the GI50 [9] was 0.605 µM. The GI50 [10] was 0.539 µM, the inhibition of growth at 10 µM [11] was 74.1% and the GI50 [12] was 38.7 µM. The GI50 [13] was 0.362 µM, the GI50 [14] was 0.367 µM and the GI50 [15] was 0.415 µM. It also gave a GI50 [16] of 0.637 µM, an IC50 [17] of 1.2 µM and a GI50 [18] of 0.444 µM. For the same compound, the GI50 [19] was 1.22 µM, the GI50 [20] was 0.165 µM and the GI50 [21] was 0.509 µM. It also gave a GI50 [22] of 1.42 µM, a GI50 [23] of 1.63 µM and a GI50 [24] of 0.832 µM. For the same compound, the GI50 [25] was 1.28 µM, the GI50 [26] was 0.88 µM and the GI50 [27] was 4.02 µM. It also gave a GI50 [28] of 0.797 µM, a GI50 [29] of 0.459 µM and a GI50 [30] of 1.14 µM. For the same compound, the GI50 [31] was 0.37 µM, the GI50 [32] was 1.39 µM and the GI50 [33] was 0.479 µM. It also gave a GI50 [34] of 0.401 µM, a GI50 [35] of 0.719 µM and a GI50 [36] of 0.294 µM. It also gave a GI50 [37] of 0.377 µM, a GI50 [38] of 4.21 µM and a GI50 [39] of 0.778 µM. It also gave a GI50 [40] of 2.37 µM, a GI50 [41] of 26.7 µM and a GI50 [42] of 0.772 µM. The GI50 [43] was 0.698 µM, the GI50 [44] was 19.9 µM and the GI50 [45] was 1 µM. For the same compound, the GI50 [46] was 0.663 µM, the GI50 [47] was 0.376 µM and the GI50 [48] was 0.484 µM. It also gave a GI50 [49] of 0.533 µM, a GI50 [50] of 1.55 µM and a GI50 [51] of 0.234 µM. The GI50 [52] was 0.816 µM, the GI50 [53] was 9.86 µM and the GI50 [54] was 13.2 µM. For the same compound, the GI50 [55] was 0.678 µM, the GI50 [56] was 2.3 µM and the GI50 [57] was 1.41 µM.
